Here are results for eight molecules from ChEMBL document CHEMBL1127496, “The structural basis of camptothecin interactions with human serum albumin: impact on drug stability” (J Med Chem, 1994).

Series [1] is described as follows: Half-life in PBS buffer solution in the presence of human serum albumin. The class given is ADME. The settings on record: PBS buffer with human serum albumin.
Series [2] is filed under the species Homo sapiens. Description: Excited-state lifetime value for lactone form of compound bound to human serum albumin. The class given is ADME. Put shortly:
(§1)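 Phase-shift lifetimes, 30 MHz modulation, no polarizers, long-pass emission filters, in PBS pH 7.4 at 37 °C. Drug 20 μM (lactone or carboxylate form) titrated with HSA. Lifetimes corrected for HSA background (τH 3.2 ns, fH weighting). Bound lifetime τB extrapolated to infinite HSA by nonlinear least-squares fit to τC = τB + b·exp(−c[HSA]). Triplicate runs.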

A short description of series [3]: Excited-state lifetime value for free carboxylate form of compound in solution. Type of series: ADME. In a few lines:
(§2)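 Phase-shift fluorescence lifetime, 30 MHz modulated excitation, no polarizers, long-pass emission filters. Measured on 20 μM lactone or carboxylate form in HSA-free PBS, pH 7.40 ± 0.05, 37 °C. Carboxylate made by mixing DMSO stock 1:1 with PBS pH 10.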

The target of series [4] is T1, Albumin (Homo sapiens, UniProt P02768). Nature of the series: Binding parameter of the lactone form to human serum albumin; n value. In a few lines:
(§3)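 Fluorescence lifetime titration in PBS, pH 7.40 ± 0.05, 37 °C. Total drug 20 μM, lactone or carboxylate form (carboxylate stock made by mixing DMSO stock 1:1 with PBS pH 10), titrated with varying HSA. Phase-shift lifetimes at 30 MHz modulation. Free fraction (τ − τB)/(τF − τB) plotted against log amino-acid residue concentration. K and n obtained by nonlinear least-squares fit to K = [Db]/([Df][aa]^n).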

The target of series [5] is T1, Albumin. Description: Binding parameter of the carboxylate form to human serum albumin; n value. In a few lines: as §3
Series [6] concerns the target T1, Albumin. Description: Association constant for the binding of the carboxylate form to human serum albumin;(M aa)e-1. In a few lines: as §3
Series [7] addresses T1, Albumin. Description: Association constant for the binding of the lactone form to human serum albumin;(M aa)e-1. In a few lines: as §3
Series [8] can be described thus: Excited-state lifetime value for free lactone form of compound in solution. The class given is ADME. In a few lines: as §2
The species named for series [9] is Homo sapiens. Nature of the series: Excited-state lifetime value for carboxylate form of compound bound to human serum albumin. The class given is ADME. The settings on record: in vitro. Put shortly: as §1
A short description of series [10]: Half-life in PBS buffer solution in the absence of human serum albumin. The settings on record: PBS buffer without human serum albumin. The class given is ADME. Put shortly: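 Lactone hydrolysis at 1 μM drug in PBS pH 7.40 ± 0.05, 37 °C, with or without 290 μM HSA. Aliquots taken at mixing and every 5 min, diluted in water, then run on C18 reversed-phase HPLC with fluorescence detection of lactone and carboxylate. t1/2 from nonlinear least-squares fit of lactone decay. At least three independent kinetic runs.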

In general, half-life refers to the time in which the quantity being followed falls by half.

T1 sequence (P02768 whole entry): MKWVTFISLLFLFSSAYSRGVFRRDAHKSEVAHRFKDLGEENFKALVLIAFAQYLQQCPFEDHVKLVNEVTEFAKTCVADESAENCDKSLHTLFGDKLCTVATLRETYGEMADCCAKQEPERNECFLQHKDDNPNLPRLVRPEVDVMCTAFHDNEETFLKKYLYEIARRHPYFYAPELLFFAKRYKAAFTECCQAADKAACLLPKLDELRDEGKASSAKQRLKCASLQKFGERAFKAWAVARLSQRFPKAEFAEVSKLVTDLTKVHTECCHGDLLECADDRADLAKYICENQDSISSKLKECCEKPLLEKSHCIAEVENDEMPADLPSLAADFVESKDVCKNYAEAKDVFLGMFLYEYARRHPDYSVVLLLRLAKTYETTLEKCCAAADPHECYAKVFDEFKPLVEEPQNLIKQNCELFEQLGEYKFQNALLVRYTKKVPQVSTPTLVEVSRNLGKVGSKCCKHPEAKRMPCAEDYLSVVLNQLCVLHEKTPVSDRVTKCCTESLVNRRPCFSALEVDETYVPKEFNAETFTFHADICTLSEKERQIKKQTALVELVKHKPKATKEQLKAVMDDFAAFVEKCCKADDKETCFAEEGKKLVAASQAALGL

With `CC[C@@]1(O)C(=O)OCc2c1cc1n(c2=O)Cc2cc3ccccc3nc2-1` [CAMPTOTHECIN], the half-life in series [1] was determined as 12.5 min; in [10], 23.8 min. Besides, the T bound is 2.7 ns in [2] and 1.3 ns in series [9]. The T free in series [3] is reported as 4.3 ns; in series [8], 4.2 ns. Also, the Activity in series [4] is reported as 1.8; in [5], 2.3. Moreover, the K is given as 4700 1/Maa in series [6] and 30 1/Maa in [7].
For the molecule `CC[C@@]1(O)C(=O)OCc2c1cc1n(c2=O)Cc2cc3cc(O)ccc3nc2-1` [HYDROXYCAMPTOTHECIN], the values for the half-life in series [1] and in series [10] were 21.1 min and 22.1 min, respectively. Also, the T bound in series [2] came out at 5.4 ns; in series [9], 5.5 ns. In addition, the T free in series [3] and in series [8] was 4 ns throughout. Besides, the Activity in [4] and in series [5] was 1.7 in each case. For the same molecule, the K in series [6] is 260 1/Maa; in series [7] it was 130 1/Maa.
As for `CCC1(O)C(=O)OCc2c1cc1n(c2=O)Cc2cc3cc4c(cc3nc2-1)OCO4` (stereo not drawn), the half-life in [1] was 20.7 min; in series [10] it was 31.7 min. For the same molecule, the T bound in [2] and in series [9] was 1.3 ns throughout. Also, the T free in [3] came out at 2.4 ns; in series [8], 2 ns. Moreover, the Activity in series [4] came out at 1.3; in series [5], 1.7. Besides, the K is 2200 1/Maa in series [6] and 10 1/Maa in [7].
For the molecule `CCC1(O)C(=O)OCc2c1cc1n(c2=O)Cc2cc3c(Cl)c4c(cc3nc2-1)OCO4` (stereo not drawn), the half-life is 16.9 min in series [1] and 34.6 min in [10]. Also, the T bound turned out to be 1.9 ns in [2] and 1.1 ns in series [9]. The T free stood at 2.5 ns in [3] and 1.9 ns in series [8]. The same molecule showed an Activity in series [5] of 1.6. Further, in [6], the K is listed as 1200 1/Maa.
Consider `CCc1c2c(nc3ccc(C4CCN(C(=O)OC)CC4)cc13)-c1cc3c(c(=O)n1C2)COC(=O)C3(O)CC` (stereo not drawn), for which the half-life worked out at 29 min in series [1] and 25.6 min in [10]. For the same molecule, the values for the T bound in series [2] and in [9] were 3.7 ns and 4 ns, respectively. Besides, the T free in series [3] is 4 ns; in [8] it was 3.7 ns.
As for `CC[C@@]1(O)C(=O)OCc2c1cc1n(c2=O)Cc2cc3c(CN(C)C)c(O)ccc3nc2-1` [TOPOTECAN], the half-life stood at 28.9 min in series [1] and 22.8 min in [10]. The T bound in [2] worked out at 6 ns; in [9] it was 6.1 ns. Also, the T free in [3] stood at 6.1 ns; in [8] it was 6 ns.
In the case of `CCc1c2c(nc3ccc(O)cc13)-c1cc3c(c(=O)n1C2)COC(=O)[C@]3(O)CC` [7-ETHYL-10-HYDROXYCAMPTOTHECIN], the half-life in [10] was determined as 19.9 min.
Take `CC[C@@]1(O)C(=O)OCc2c1cc1n(c2=O)Cc2cc3c(N)cccc3nc2-1` [9-AMINOCAMPTOTHECIN]: the figures for the half-life in series [1] and in series [10] were 23.4 min and 17.9 min, respectively.
